Reference: PMC6831891 (Molecular Therapy. Nucleic Acids, 2019)

Tests used:
[1] = test system: S. pyogenes strain 591 (M49); experiment: G. mellonella infection model; format: in vivo, Galleria mellonella
Outline: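 Wax moth larvae (150–200 mg) injected into the hemocoel, between the last two pro-leg pairs, with 1–3 × 10^6 CFU/larva. Inoculum was grown overnight in THY, washed twice and resuspended in 0.9% NaCl. Test compound (4 nmol/larva) injected 30 min post-infection; 0.9% NaCl served as mock. Survival recorded daily over 7 days.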

[2] = test system: S. pyogenes M49 strain 591; experiment: Bacterial kill assay; format: cell-based, Streptococcus pyogenes; conditions: for Reduction of CFU per milliliter: concentration range 1 to 10 μM, n = 3; for Reduction of CFU per milliliter / Clearance six hours following treatment / Reduction of bacterial counts by scPNA / Reduction of bacterial counts by scPNAs in kill assay: 6 h; for Clearance six hours following treatment: 5 μM or 10 μM; for log CFU reduction: six hours following treatment; for Reduction of bacterial counts by scPNA: 10 μM scPNA, n = 5; for Reduction of bacterial counts by scPNAs in kill assay: up to 5 μM scPNA
Outline: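 S. pyogenes overnight cultures diluted in PBS/BHI (7/2) to about 2 × 10^5 CFU/mL. Test compound added to 1–10 μM final, with water as mock. Incubated 6 h at 37°C while rotating at 7 rpm. Dilutions plated on THY agar, and CFU counted after overnight growth at 37°C under 5% CO2/20% O2. Initial screen used two biological replicates; later experiments used at least three.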

[3] = test system: S. pyogenes M1 strain AP1; experiment: Bacterial kill assay, strain AP1; format: cell-based, Streptococcus pyogenes; conditions: 6 h (data not shown; Figure 3B cited)
Outline: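 Overnight THY cultures (37°C, 5% CO2/20% O2) diluted in PBS/BHI (7/2) to about 2 × 10^5 CFU/mL. About 10^5 CFU were exposed to CPP-PNA conjugates at 1–10 μM final, with 5 μM used in the isolate comparison; water was the mock. Incubation 6 h at 37°C, rotating at 7 rpm. Viable counts came from plating dilutions on THY agar, compared with the untreated control.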

gyrA mRNA = format: cell-based, Streptococcus pyogenes; conditions: 2 μM CPP-PNA, 6 h, 10^7 CFU/mL in THY; normalised to 5S RNA gene, 2^-ΔΔct; n = 3

Molecule: C[C@H]1COc2c(N3CCN(C)CC3)c(F)cc3c(=O)c(C(=O)O)cn1c23 [levofloxacin, reference compound]
- Survival of infected larvae ([1]; 1 μg levofloxacin alone, untreated infected larvae 20%, n = 30 larvae per group): 46%

Molecule: Dansyl-G-C-ELALE LALEALEAALELA [ELA-anti-gyrA PNA]
- Reduction of CFU per milliliter [2]: no reduction

Molecule: KKKKKKKK [K8-anti-gyrA PNA]
- Antimicrobial effect in AP1 [3]: did not show any antimicrobial effect
- Clearance six hours following treatment [2]: no clearance was achieved
- log CFU reduction ([2]; 5 μM): three
- log CFU reduction ([2]; 10 μM): four
- gyrA mRNA level relative to mock-treated bacteria (gyrA mRNA): 60%

Molecule: KKKKKKKK [K8-anti-gyrA scPNA]
- Reduction of bacterial counts by scPNA [2]: significant reduction
- Reduction of bacterial counts by scPNAs in kill assay [2]: did not lead to the reduction of bacterial counts

Molecule: LLIILRRRIRKQAHAHSK [mVE-cadherin-anti-gyrA PNA]
- Reduction of CFU per milliliter [2]: no reduction

Molecule: RQIKIWFQNRRMKWKK [Ant-anti-gyrA PNA]
- Reduction of CFU per milliliter [2]: no reduction

Molecule: RXRRXRRXRRXRXB [(RXR)4XB-anti-gyrA PNA]
- Effect on larvae survival relative to the other active conjugates ([1]; 4 nmol/larva, 7 days): lower compared with the other conjugates
- Clearance six hours following treatment [2]: no clearance was achieved
- log CFU reduction ([2]; 5 μM): three
- log CFU reduction ([2]; 10 μM): four
- gyrA mRNA level relative to mock-treated bacteria (gyrA mRNA): 56%

Molecule: RXRRXRRXRRXRXB [(RXR)4XB-anti-gyrA scPNA]
- Reduction of bacterial counts by scPNA [2]: significant reduction
- Reduction of bacterial counts by scPNAs in kill assay [2]: did not lead to the reduction of bacterial counts
